In assay [1] the test system is Mus musculus. In words: Protective effect against adenine-induced chronic renal failure in Kunming mouse assessed as nephridial IL-6 levels at 200 mg/kg, ig qd administered for 4 successive weeks with haikunshenxi capsule (reference value: 20.85 +/- 0.11 pg/ml). It is filed as functional.
Assay [2] deals with Mus musculus. Put plainly: Protective effect against adenine-induced chronic renal failure in Kunming mouse assessed as weight growth rate at 100 mg/kg, ig qd administered for 4 successive weeks with haikunshenxi capsule measured 24 hrs post last dose (reference value: 32.42 +/- 1.43%). It is filed as functional. A digest of the protocol: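 Male Kunming mice (20 ± 5 g) kept on a 12 h light/dark cycle at 18–20 °C on a standard diet. CRF induced by chronic dietary adenine. Test material given orally at 100 or 200 mg kg–1, alone or with Haikunshenxi capsule, alongside normal, model and capsule-only groups; ten mice per group. Weight growth rate recorded in %, kidney index in mg g–1.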

The subject of assay [3] is Mus musculus. Put plainly: Protective effect against adenine-induced chronic renal failure in ig dosed Kunming mouse assessed as increase in albumin levels in serum administered as qd for 4 successive weeks by bromocresol green colorimetric method. It is filed as functional, organism-based. A digest of the protocol:
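Adenine-fed CRF model in male Kunming mice (20 ± 5 g) housed at 18–20 °C on a 12 h light/dark cycle. Oral dosing at 100 or 200 mg kg–1, with or without Haikunshenxi capsule; ten mice per group. Serum creatinine, BUN, total protein and albumin measured, each group compared with the model group.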

Assay [4] deals with Mus musculus. Put plainly: Protective effect against adenine-induced chronic renal failure in Kunming mouse assessed as kidney index at 200 mg/kg, ig qd administered for 4 successive weeks measured 24 hrs post last dose (reference value: 1.94 +/- 0.03 mg/g). It counts as functional. A digest of the protocol:
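Male Kunming mice (20 ± 5 g) were housed on a 12 h light/dark cycle at 18–20 °C. Chronic renal failure was induced by long-term dietary adenine. The melanin was given orally at 100 or 200 mg kg–1, alone or with Haikunshenxi capsule as positive drug, with ten mice per group. Weight growth rate (%) and kidney index (mg g–1) were recorded.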

The test system of assay [5] is Mus musculus. Put plainly: Protective effect against adenine-induced chronic renal failure in Kunming mouse assessed as nephridial IL-6 levels at 200 mg/kg, ig qd administered for 4 successive weeks (reference value: 20.85 +/- 0.11 pg/ml). It counts as functional.
The subject of assay [6] is Mus musculus. Put plainly: Protective effect against adenine-induced chronic renal failure in Kunming mouse assessed as nephridial GSH-PX levels at 100 mg/kg, ig qd administered for 4 successive weeks by colorimetric method (reference value: 688.45 +/- 12.67 U/L). It counts as functional.
Assay [7] concerns Mus musculus. In words: Protective effect against adenine-induced chronic renal failure in Kunming mouse assessed as nephridial GSH levels at 100 mg/kg, ig qd administered for 4 successive weeks by colorimetric method (reference value: 3.05 +/- 0.11 mg/g). It counts as functional.
Assay [8] has as its system Mus musculus. Put plainly: Protective effect against adenine-induced chronic renal failure in ig dosed Kunming mouse assessed as decrease in nephridial TNF-alpha levels administered as qd for 4 successive weeks. It counts as functional, organism-based. A digest of the protocol:
(§1)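 CRF model made by chronic dietary adenine in male Kunming mice (20 ± 5 g); oral dosing at 100 or 200 mg kg–1, alone or with Haikunshenxi capsule; ten mice per group. Kidney tissue TNF-α, IL-1β and IL-6 measured as pg per mg protein, and iNOS activity as U mg–1 protein.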

In assay [9] the test system is Mus musculus. Put plainly: Protective effect against adenine-induced chronic renal failure in ig dosed Kunming mouse assessed as decrease in nephridial IL-1beta levels administered as qd for 4 successive weeks with haikunshenxi capsule. It is filed as functional, organism-based. A digest of the protocol: as §1
Assay [10] relates to Mus musculus. Put plainly: Protective effect against adenine-induced chronic renal failure in Kunming mouse assessed as nephridial MDA levels at 200 mg/kg, ig qd administered for 4 successive weeks by thiobarbituric acid method (reference value: 5.05 +/- 0.15 nmol/ml). It is filed as functional.
For assay [11], the system named is Mus musculus. Put plainly: Protective effect against adenine-induced chronic renal failure in Kunming mouse assessed as reduction in interstitial fibrosis in kidney at 200 mg/kg, ig qd administered for 4 successive weeks by haematoxylin and eosin dye-based optical microscopic method. It is filed as functional, organism-based. A digest of the protocol: (§2)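 Kidneys were taken from male Kunming mice given an adenine diet plus oral melanin (100 or 200 mg kg–1), with or without Haikunshenxi capsule, ten per group. Histological sections were examined at 400× for glomeruli, tubules, adenine crystals, tubular atrophy and interstitial fibrosis.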

The subject of assay [12] is Mus musculus. Put plainly: Protective effect against adenine-induced chronic renal failure in Kunming mouse assessed as reduction in renal tubular atrophy at 200 mg/kg, ig qd administered for 4 successive weeks with haikunshenxi capsule by haematoxylin and eosin dye-based optical microscopic method. It is filed as functional, organism-based. A digest of the protocol:
as §2

Assay [13] concerns Mus musculus. In words: Protective effect against adenine-induced chronic renal failure in Kunming mouse assessed as nephridial SOD levels at 100 mg/kg, ig qd administered for 4 successive weeks by hydroxylamine method (reference value: 30.45 +/- 1.12 U/mg). It is filed as functional.
Assay [14] relates to Mus musculus. In words: Protective effect against adenine-induced chronic renal failure in Kunming mouse assessed as nephridial MDA levels at 100 mg/kg, ig qd administered for 4 successive weeks by thiobarbituric acid method (reference value: 5.05 +/- 0.15 nmol/ml). It counts as functional.
For assay [15], the system named is Mus musculus. Put plainly: Protective effect against adenine-induced chronic renal failure in Kunming mouse assessed as nephridial IL-1beta levels at 100 mg/kg, ig qd administered for 4 successive weeks with haikunshenxi capsule (reference value: 18.34 +/- 0.25 pg/ml). It counts as functional.
Assay [16] has as its system Mus musculus. Put plainly: Protective effect against adenine-induced chronic renal failure in ig dosed Kunming mouse assessed as increase in nephridial SOD levels administered as qd for 4 successive weeks by hydroxylamine method. It counts as functional, organism-based. A digest of the protocol: (§3)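 Male Kunming mice (20 ± 5 g) given dietary adenine to induce CRF, then dosed orally at 100 or 200 mg kg–1, with or without Haikunshenxi capsule; n = 10 per group. Kidney homogenate assayed for SOD and CAT (U mg–1 protein), GSH-Px (U L–1), GSH (mg g–1 protein) and MDA (nmol mL–1).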

Assay [17] has as its system Mus musculus. Put plainly: Protective effect against adenine-induced chronic renal failure in Kunming mouse assessed as nephridial IL-6 levels at 100 mg/kg, ig qd administered for 4 successive weeks (reference value: 20.85 +/- 0.11 pg/ml). It counts as functional.
The test system of assay [18] is Mus musculus. In words: Protective effect against adenine-induced chronic renal failure in ig dosed Kunming mouse assessed as increase in nephridial CAT levels administered as qd for 4 successive weeks by visible spectrometry method. It counts as functional, organism-based. A digest of the protocol:
as §3

Assay [19] relates to Mus musculus. In words: Protective effect against adenine-induced chronic renal failure in ig dosed Kunming mouse assessed as decrease in nephridial IL-6 levels administered as qd for 4 successive weeks with haikunshenxi capsule. It counts as functional, organism-based. A digest of the protocol: as §1
The test system of assay [20] is Mus musculus. Put plainly: Protective effect against adenine-induced chronic renal failure in Kunming mouse assessed as nephridial IL-6 levels at 100 mg/kg, ig qd administered for 4 successive weeks with haikunshenxi capsule (reference value: 20.85 +/- 0.11 pg/ml). It counts as functional.
Assay [21] concerns Mus musculus. In words: Protective effect against adenine-induced chronic renal failure in ig dosed Kunming mouse assessed as increase in nephridial GSH levels administered as qd for 4 successive weeks with haikunshenxi capsule by colorimetric method. It counts as functional, organism-based. A digest of the protocol: as §3
For assay [22], the system named is Mus musculus. In words: Protective effect against adenine-induced chronic renal failure in ig dosed Kunming mouse assessed as decrease in nephridial iNOS levels administered as qd for 4 successive weeks with haikunshenxi capsule. It counts as functional, organism-based. A digest of the protocol:
as §1

In assay [23] the test system is Mus musculus. Put plainly: Protective effect against adenine-induced chronic renal failure in Kunming mouse assessed as nephridial CAT levels at 200 mg/kg, ig qd administered for 4 successive weeks with haikunshenxi capsule by visible spectrometry method (reference value: 44.13 +/- 1.25 U/mg). It is filed as functional.

Each structure is given as a SMILES string. Calls of active or inactive are those of the source. The rule behind the calls is not given here.

`Cc1c(=O)c(=O)c2c3c[nH]c4c(C)c(=O)c(=O)c(c5c[nH]c1c52)c43`: the Activity is 10.74 pg/mL with Mus musculus [1]; 54.34% in the assay with Mus musculus [2]; “Dose-dependent effect” in the assay with Mus musculus [3]; 1.35 mg/g in the assay on Mus musculus [4]; 14.16 pg/mL in the assay on Mus musculus [5]; 743.09 U/L with Mus musculus [6]. The Activity in the assay with Mus musculus [7] is 4.19 mg/g; in the assay on Mus musculus [8], “Dose-dependent effect”; in the assay with Mus musculus [9], “Dose-dependent effect”; in the assay on Mus musculus [10], 3.74 nmol/mL; in the assay with Mus musculus [13], 32.32 U/mg; in the assay with Mus musculus [14], 3.95 nmol/mL. Also, the Activity was 14.51 pg/mL in the assay on Mus musculus [15]; “Dose-dependent effect” in the assay on Mus musculus [16]; 18.27 pg/mL with Mus musculus [17]; “Dose-dependent effect” with Mus musculus [18]; “Dose-dependent effect” in the assay on Mus musculus [19]; 12.07 pg/mL in the assay with Mus musculus [20]. For the same compound, the Activity entry in the assay on Mus musculus [21] is “Dose-dependent effect”; with Mus musculus [22], “Dose-dependent effect”; in the assay with Mus musculus [23], 76.47 U/mg. In addition, the outcome in the assay on Mus musculus [11] and in the assay with Mus musculus [12] was Active.
